Reference: article PMC3378324 (Febs Letters, 2012)

Assays:
[1] = tested on: Hck-SH3, Fyn(WT)-SH3, and Fyn(R96I)-SH3; test: NMR 1H-15N HSQC, comparison across SH3 domains; type: binding; conditions: 1 equivalent of ALIXV+PRR
[2] = tested on: Fyn(R96I)-SH3-GST; test: GST pull-down, SDS-PAGE and Coomassie blue staining; type: binding; conditions: in vitro
Summary of the method: (§1)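 Partner protein: human Alix fragment ALIX_V+PRR (residues 362–760, V domain plus SH3-binding proline-rich region), expressed with an N-terminal His6-Smt3 tag in E. coli BL21(DE3). Baits were GST-fused SH3 domains (Hck; Fyn wild-type; Fyn RT-loop mutant with Arg96 replaced by Ile). In vitro GST pull-down; bound protein resolved by SDS-PAGE and visualised by Coomassie blue staining.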

[3] = tested on: Hck-SH3-GST; test: as above; type: binding, human; conditions: in vitro
Summary of the method: as §1

[4] = SAXS; apo; compared with 190 ± 10 Å; ref [12]; cited from earlier work
[5] = tested on: Hck; conditions: ref [12]; cited from earlier work

B1: ALIXV+PRR: Human Alix recombinant construct (ALIXV+PRR) consisting of residues 362–760 (protein)
chain: SVQQSLAAYNQRKADLVNRSIAQMREATTLANGVLASLNLPAAIEDVSGDTVPQSILTKSRSVIEQGGIQTVDQLIKELPELLQRNREILDESLRLLDEEEATDNDLRAKFKERWQRTPSNELYKPLRAEGTNFRTVLDKAVQADGQVKECYQSHRDTIVLLCKPEPELNAAIPSANPAKTMQGSEVVNVLKSLLSNLDEVKKEREGLENDLKSVNFDMTSKFLTALAQDGVINEEALSVTELDRVYGGLTTKVQESLKKQEGLLKNIQVSHQEFSKMKQSNNEANLREEVLKNLATAYDNFVELVANLKEGTKFYNELTEILVRFQNKCSDIVFARKTERDELLKDLQQSIAREPSAPSIPTPAYQSSPAGGHAPTPPTPAPRTMPPTKPQPPARPPP
modifications: left off: His6-Smt3, N-terminal, state not stated
- involvement of nSrc loop, Hck-SH3 versus Fyn(R96I)-SH3 [1]: the nSrc loop seems to be more involved in the Hck-SH3–ALIXV+PRR interaction than in the Fyn(R96I)-SH3–ALIXV+PRR interaction
- GST pull-down binding [2]: binding
- GST pull-down binding [3]: binding
- maximum diameter (Dm) compared with Fyn(R96I)-SH3-bound ALIXV+PRR [4]: the same

B2: Alix: ALG-2 (apoptosis-linked gene 2)-interacting protein X, an adapter protein (protein, UniProt Q8WUM4 2-868, looked up)
Programmed cell death …: ATFISVQLKKTSEVDLAKPLVKFIQQTYPSGGEEQAQYCRAAEELSKLRRAAVGRPLDKHEGALETLLRYYDQICSIEPKFPFSENQICLTFTWKDAFDKGSLFGGSVKLALASLGYEKSCVLFNCAALASQIAAEQNLDNDEGLKIAAKHYQFASGAFLHIKETVLSALSREPTVDISPDTVGTLSLIMLAQAQEVFFLKATRDKMKDAIIAKLANQAADYFGDAFKQCQYKDTLPKEVFPVLAAKHCIMQANAEYHQSILAKQQKKFGEEIARLQHAAELIKTVASRYDEYVNVKDFSDKINRALAAAKKDNDFIYHDRVPDLKDLDPIGKATLVKSTPVNVPISQKFTDLFEKMVPVSVQQSLAAYNQRKADLVNRSIAQMREATTLANGVLASLNLPAAIEDVSGDTVPQSILTKSRSVIEQGGIQTVDQLIKELPELLQRNREILDESLRLLDEEEATDNDLRAKFKERWQRTPSNELYKPLRAEGTNFRTVLDKAVQADGQVKECYQSHRDTIVLLCKPEPELNAAIPSANPAKTMQGSEVVNVLKSLLSNLDEVKKEREGLENDLKSVNFDMTSKFLTALAQDGVINEEALSVTELDRVYGGLTTKVQESLKKQEGLLKNIQVSHQEFSKMKQSNNEANLREEVLKNLATAYDNFVELVANLKEGTKFYNELTEILVRFQNKCSDIVFARKTERDELLKDLQQSIAREPSAPSIPTPAYQSSPAGGHAPTPPTPAPRTMPPTKPQPPARPPPPVLPANRAPSATAPSPVGAGTAAPAPSQTPGSAPPPQAQGPPYPTYPGYPGYCQMPMPMGYNPYAYGQYNMPYPPVYHQSPGQAPYPGPQQPSYPFPQPPQQSYYPQQ
- binding to and activation of Hck [5]: binds to and activates Hck
